Experimental data published in ChEMBL document CHEMBL4339251, “Prenylated Bibenzyls from the Chinese Liverwort Radula constricta and Their Mitochondria-Derived Paraptotic Cytotoxic Activities” (J Nat Prod, 2019).
Active and inactive are the calls of the source. The rule behind the calls is not given here.

Legend:
NCI-H1299 [1] = assay: Induction of mitochondria-derived paraptosis in human NCI-H1299 cells assessed as formation of fusion among swollen mitochondria after 6 to 24 hrs by Mito-Tracker staining based fluorescence microscopy; format: functional, cell-based
Method in brief: (§1)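 Live-cell imaging. Treated cells on coverslips were stained with Mito-Tracker Red (100 nM) at 37 °C for 30 min, washed three times with PBS and stained with Hoechst 33342 (10 μg/mL) for 15 min. Images were taken by confocal or fluorescence microscopy at the indicated times.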

A549 [2] = assay: Induction of mitochondria-derived paraptosis in human A549 cells assessed as induction of HMGB1 translocation from nucleus to cytoplasm at 10 uM incubated for 24 hrs by immunofluorescence staining; format: functional, cell-based
Method in brief: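 HMGB1 immunofluorescence. Cells were treated at 10 μM for 24 h, fixed in 4% paraformaldehyde for 30 min, permeabilised with 0.3% Triton X-100 for 15 min and blocked with 5% BSA for 30 min. Anti-HMGB1 was applied at 4 °C overnight and the secondary antibody at 37 °C for 1 h. Nuclei were counterstained with DAPI and cells imaged by confocal microscopy.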

NCI-H1299 [3] = assay: Induction of apoptosis in human NCI-H1299 cells assessed as late apoptotic cells at 20 uM by annexinV-FITC and propidium iodide staining based flow cytometric analysis (reference value: 3.29%); format: functional
A549 [4] = assay: Induction of apoptosis in human A549 cells assessed as early apoptotic cells at 10 uM by annexinV-FITC and propidium iodide staining based flow cytometric analysis (reference value: 1.47%); format: functional
A549 [5] = assay: Induction of cytoplasmic vacuolization in human A549 cells at 10 uM treated for 3 hrs after pre-treatment with pan-caspase inhibitor Z-VAD-FMK for 1 hr by optical microscopy; format: functional, cell-based
Method in brief: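 Caspase-inhibitor morphology. Cells were treated with DMSO, 20 μM Z-VAD-FMK, 10 μM compound, or the combinations for 3 h, then imaged by optical microscopy.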

HepG2 = assay: Cytotoxicity in human HepG2 cells assessed as reduction in cell viability incubated for 48 hrs by MTT assay; format: functional, cell-based; conditions: HepG2, 48 h
Method in brief: (§2)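 MTT viability. Cells were seeded in 96-well plates overnight and exposed to a range of concentrations. MTT (5 mg/mL) was added for 4 h, formazan was dissolved in DMSO and absorbance read at 570 nm. Three independent experiments.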

A549 [6] = assay: Induction of cytoplasmic vacuolization in human A549 cells; format: functional, cell-based
MCF7 = assay: Cytotoxicity in human MCF7 cells assessed as reduction in cell viability incubated for 48 hrs by MTT assay; format: functional, cell-based; conditions: MCF7, 48 h
Method in brief: as §2, with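 “viability. U251 and NCI-H1299 were grown in DMEM, the other lines in RPMI 1640, each with 10% FBS, penicillin and streptomycin, at 37 °C in 5% CO2.” for “viability.”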

HT-29 = assay: Cytotoxicity in human HT-29 cells assessed as reduction in cell viability incubated for 48 hrs by MTT assay; format: functional, cell-based; conditions: HT-29, 48 h
Method in brief: as §2, with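 “viability. U251 and NCI-H1299 were grown in DMEM, the other lines in RPMI 1640, each with 10% FBS, penicillin and streptomycin, at 37 °C in 5% CO2.” for “viability.”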

NCI-H1299 [7] = assay: Cytotoxicity in human NCI-H1299 cells assessed as reduction in cell viability at 5 uM incubated for 24 hrs in presence of pan-caspase inhibitor Z-VAD-FMK by MTT assay; format: functional, cell-based
A549 [8] = assay: Induction of mitochondria-derived paraptosis in human A549 cells assessed as formation of fusion among swollen mitochondria after 6 to 24 hrs by Mito-Tracker staining based fluorescence microscopy; format: functional, cell-based; method in brief: as §1
NCI-H1299 [9] = assay: Induction of apoptosis in human NCI-H1299 cells assessed as induction of PARP cleavage at 2.5 to 10 uM incubated for 24 hrs by Western blot analysis; format: functional, cell-based
Method in brief: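 Western blot. Cells were cultured overnight in six-well plates, then exposed to various concentrations for 24 h before immunoblotting.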

KB = assay: Cytotoxicity in human KB cells assessed as reduction in cell viability incubated for 48 hrs by MTT assay; format: functional, cell-based
Method in brief: as §2, with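 “viability. U251 and NCI-H1299 were grown in DMEM, the other lines in RPMI 1640, each with 10% FBS, penicillin and streptomycin, at 37 °C in 5% CO2.” for “viability.”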

NCI-H1299 [10] = assay: Induction of ROS generation in human NCI-H1299 cells by DCFH-DA staining based flow cytometry; format: functional, cell-based; conditions: TDE = time-dependent effect
Method in brief: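 ROS by flow cytometry. Cells were exposed for the indicated times, then stained with DCFH-DA (10 μM). DCF mean fluorescence intensity was compared with untreated control. Mean ± SD, n = 3.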

NCI-H1299 [11] = assay: Induction of apoptosis in human NCI-H1299 cells assessed as necrotic cells at 10 uM by annexinV-FITC and propidium iodide staining based flow cytometric analysis (reference value: 3.17%); format: functional
SMMC-7721 = assay: Cytotoxicity in human SMMC7721 cells assessed as reduction in cell viability incubated for 48 hrs by MTT assay; format: functional, cell-based; conditions: SMMC-7721, 48 h
Method in brief: as §2, with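 “viability. U251 and NCI-H1299 were grown in DMEM, the other lines in RPMI 1640, each with 10% FBS, penicillin and streptomycin, at 37 °C in 5% CO2.” for “viability.”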

COC(=O)c1c(CCc2ccccc2)cc(O)c(CC=C(C)C)c1O
Activity (NCI-H1299 [1]): Active
Activity (A549 [2]): Active
Activity (NCI-H1299 [3]): 2.95%
Activity (A549 [4]): 0.75%
Activity (A549 [5]): Active
IC50 (HepG2): 6.3 µM
Activity (A549 [6]): Active
IC50 (MCF7): 10.2 µM
IC50 (HT-29): 5 µM
Activity (NCI-H1299 [7]): Active
Activity (A549 [8]): Active
Activity (NCI-H1299 [9]): inactive
IC50 (KB): 6.7 µM
Activity (NCI-H1299 [10]): Tde
Activity (NCI-H1299 [11]): 3.75%
IC50 (SMMC-7721): 8.6 µM
